Consider 34 compounds from ChEMBL document CHEMBL1287655, “Structure-activity relationship studies of acridones as potential antipsoriatic agents. 2. Synthesis and antiproliferative activity of 10-substituted hydroxy-10H-acridin-9-ones against human keratinocyte growth” (Eur J Med Chem, 2010).

Experiment [1] deals with HaCaT. As to the kind of experiment: Antiproliferative activity against human HaCaT cells assessed as dispersed cells after 48 hrs by phase-contrast microscopic analysis. Type of experiment: functional, cell-based. The essentials:
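HaCaT keratinocytes (non-transformed human line) treated for 48 h, then dispersed cells counted by phase-contrast microscopy. Inhibition = (1 − test/control) × 100, from means of test (N = 3) versus control (N = 6–8). Significance by Student's t-test (P < 0.05). IC50 obtained by nonlinear regression.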

Experiment [2] has as its system HaCaT. As to the kind of experiment: Cytotoxicity against human HaCaT cells assessed as LDH release at 2 uM after 4 hrs by UV method. Type of experiment: functional. The method, boiled down:
(§1)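 HaCaT cells exposed to test compound for 4 h at 37 °C. Extracellular LDH activity measured by UV method with pyruvate and NADH and reported in mU/mL (N = 3, SD < 10%). Vehicle control was 0.2% DMSO in culture medium. Brij 35 with ultrasound served as positive control. Significance versus vehicle at P < 0.05.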
(Release of lactate dehydrogenase indicates damage to the cell membrane.)

In experiment [3] the test system is Radical scavenging activity. As to the kind of experiment: Antioxidant activity assessed as DPPH free radical scavenging activity. Type of experiment: functional. The essentials: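 Cell-free DPPH radical interaction: compound effect on DPPH absorbance read at 520 nm. Percent interaction = (1 − test absorbance/control absorbance) × 100, from mean of N = 3 versus control N = 8. EC50 is the concentration giving 50% decrease in DPPH absorbance. NDGA and α-tocopherol served as positive controls.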
(In general: Loss of DPPH colour is used to gauge radical scavenging.)

Experiment [4] has as its system HaCaT. Kind of experiment: Cytotoxicity against human HaCaT cells assessed as LDH release at 2 uM after 4 hrs by UV method relative to control. Type of experiment: functional. The method, boiled down:
as §1

Bounds are passed on as bounds.

As to `Cn1c2ccccc2c(=O)c2c(O)cc(O)cc21`, the IC50 (as a rule, the midpoint of a concentration-inhibition curve) in experiment [1] was 0.6 µM. Further, in experiment [2], the Activity is given as 74.3 mU/ml. In addition, the EC50 (in general, the midpoint of the concentration-response curve) in experiment [3] was greater than 500 µM.
Take `CCn1c2ccccc2c(=O)c2c(O)cc(O)cc21`: the IC50 in experiment [1] is greater than 50 µM.
The same measure, in the same setting: as for `CCn1c2ccccc2c(=O)c2c(O)cccc21`, the figure is greater than 50 µM.
On to `COc1ccc(CCn2c3ccccc3c(=O)c3c(O)cccc32)cc1OC`, for which the 50% inhibitory concentration (IC50) in experiment [1] was found to be 7 µM. The EC50 in experiment [3] was greater than 500 µM.
On to `O=c1c2ccccc2[nH]c2ccccc12` [ACRIDONE], for which the IC50 in experiment [1] was greater than 50 µM.
For the compound `O=c1c2ccccc2n(Cc2ccccc2)c2cccc(O)c12`, the IC50 in experiment [1] worked out at 2.5 µM. In addition, the Activity in experiment [2] is on record as 74.9 mU/ml. Besides, the EC50 in experiment [3] was greater than 500 µM.
Regarding `COc1ccc(Cn2c3ccccc3c(=O)c3ccccc32)cc1OC`, in experiment [1], the IC50 was greater than 50 µM. The EC50 in experiment [3] was greater than 500 µM.
`CC(=O)CC(=O)n1c2ccccc2c(=O)c2c(O)cccc21`: in experiment [1], the IC50 was found to be 3.3 µM. Moreover, the Activity in experiment [2] came to 74 mU/ml. Besides, the half-maximal effective concentration (EC50) in experiment [3] is greater than 500 µM.
Consider `O=c1c2ccccc2n(Cc2ccccc2)c2ccccc12`, for which, in experiment [1], the half-maximal inhibitory concentration (IC50) was greater than 50 µM.
Turning to `O=c1c2ccccc2[nH]c2cccc(O)c12`, in experiment [1], the IC50 is greater than 50 µM. For the same compound, the EC50 in experiment [3] was greater than 500 µM.
Turning to `CCCn1c2ccccc2c(=O)c2c(O)cc(O)cc21`, the IC50 in experiment [1] is greater than 50 µM.
Still for that read-out and setting: next, `O=c1c2ccccc2n(CCCc2ccccc2)c2cc(O)cc(O)c12`: 40.5 µM.
Turning to `O=c1c2ccccc2n(CCc2ccccc2)c2cccc(O)c12`, the IC50 in experiment [1] stood at 41.5 µM.
`O=c1c2ccccc2n(CCc2ccc(O)cc2)c2cccc(O)c12`: the IC50 in experiment [1] worked out at 20.1 µM. For the same compound, the EC50 in experiment [3] was greater than 500 µM.
As for `COc1cc2c(c3c1c(=O)c1ccccc1n3C)C=CC(C)(C)O2` [ACRONINE], the IC50 in experiment [1] is 3.2 µM. Further, the Activity in experiment [2] is recorded as 70.4 mU/ml. The EC50 in experiment [3] is greater than 500 µM.
As to `O=c1c2ccccc2n(Cc2ccccc2)c2cc(OCc3ccccc3)cc(O)c12`, the IC50 in experiment [1] is greater than 50 µM.
Regarding `COc1ccc(CCn2c3ccccc3c(=O)c3c(O)cccc32)cc1`, the IC50 in experiment [1] is 6.3 µM. For the same compound, the Activity in experiment [2] is reported as 74.6 mU/ml. The EC50 in experiment [3] was greater than 500 µM.
In the case of `O=c1c2ccccc2n(CCCCc2ccccc2)c2cccc(O)c12`, the IC50 in experiment [1] was greater than 50 µM.
Consider `O=c1c2ccccc2n(Cc2ccccc2)c2cc(O)cc(O)c12`, for which the IC50 in experiment [1] stood at 3.7 µM. For the same compound, the Activity in experiment [2] came out at 76.8 mU/ml. Besides, the EC50 in experiment [3] is greater than 500 µM.
With `CCOc1cc(O)c2c(=O)c3ccccc3n(CC)c2c1`, the half-inhibitory concentration (IC50) in experiment [1] was greater than 50 µM.
Still for that read-out and setting: next, `CC(=O)CC(=O)n1c2ccccc2c(=O)c2ccccc21`: 27.8 µM; `Cc1cccc2c1c(=O)c1c(O)cc(O)cc1n2C`: greater than 50 µM.
Consider `O=C1c2c(O)cccc2Cc2cccc(O)c21` [ANTHRALIN], for which the EC50 in experiment [3] was 16.7 µM. Moreover, the Activity in experiment [4] stood at 122.8 mU/ml.
On to `O=c1c2ccccc2[nH]c2cc(O)cc(O)c12`, for which the concentration for a half-maximal effect (EC50) in experiment [3] was greater than 500 µM.
In the case of `O=c1c2ccccc2n(Cc2ccc([N+](=O)[O-])cc2)c2cccc(O)c12`, in experiment [1], the IC50 is 1.8 µM. The EC50 in experiment [3] is greater than 500 µM. Also, in experiment [4], the Activity was 86.7 mU/ml.
For the compound `O=c1c2ccccc2n(Cc2ccccc2)c2cccc(OCc3ccccc3)c12`, the IC50 in experiment [1] turned out to be 7.5 µM. Further, the Activity in experiment [2] amounted to 72.1 mU/ml. The EC50 in experiment [3] was greater than 500 µM.
Take `CCCn1c2ccccc2c(=O)c2c(O)cccc21`: in experiment [1], the IC50 was greater than 50 µM.
Same read-out and setting: next, `Cn1c2ccccc2c(=O)c2ccccc21`: 38.9 µM; `O=c1c2ccccc2n(Cc2ccccc2)c2ccc(Cc3ccccc3)c(O)c12`: 13 µM.
Still for that read-out and setting: as for `COc1cc(CCn2c3ccccc3c(=O)c3c(O)cccc32)cc(OC)c1OC`, the figure is 45.5 µM; as for `COc1cccc2c1c(=O)c1ccccc1n2C`, greater than 50 µM; as for `COc1cc(O)c2c(=O)c3ccccc3n(C)c2c1`, greater than 50 µM.
Still for that read-out and setting: next, `Cn1c2ccccc2c(=O)c2c(O)cccc21`: greater than 50 µM; `O=c1c2ccccc2n(CCCc2ccccc2)c2cccc(O)c12`: greater than 50 µM.
